{"source": "ChEMBL document CHEMBL5303300", "about": "“EUbOPEN Chemogenomics Library - Multiplex” (2023)", "key": {"Fibroblast": {"test_system": "Fibroblast", "experiment": "Multiplex assay against human fibroblast", "type": "toxicity, cell-based", "settings": "number of replicates 2", "how_it_was_run": "(§1)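 Tubulin, mitochondrial-mass and membrane-permeability phenotypes are per cents of healthy-nucleus cells. Cells were gated by CellPathfinder machine learning into Hoechst high-intensity objects or normal cells, normal cells into healthy, pyknosed or fragmented nuclei, and pyknosed cells into mitotic or apoptotic. Before that, live cells stained at seeding with Hoechst33342, BioTracker Green Microtubule Cytoskeleton Dye, MitoTracker Red and Annexin V Alexa Fluor 680 were imaged on a CQ1 microscope at 37°C and 5% CO2 after compound addition.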"}, "HEK-293T": {"test_system": "HEK-293T", "experiment": "Multiplex assay against HEK293T", "type": "toxicity, cell-based", "settings": "human, number of replicates 2", "how_it_was_run": "as §1"}, "[1]": {"settings": "12 h, 1 µM, compound concentration 1 uM"}, "[2]": {"settings": "12 h, 10 µM, compound concentration 10 uM"}, "[3]": {"settings": "24 h, 1 µM, compound concentration 1 uM"}, "[4]": {"settings": "24 h, 10 µM, compound concentration 10 uM"}, "[5]": {"settings": "48 h, 1 µM, compound concentration 1 uM"}, "[6]": {"settings": "48 h, 10 µM, compound concentration 10 uM"}}, "note": "“And” between values parts separate entries of the source, which are not always exact repeats. Equal values may be shown once."}
{"smiles": "NCC1CCC(CNc2nc(NCc3ccccc3OC(F)(F)F)ncc2[N+](=O)[O-])CC1", "note": "(stereo not given)", "values": [{"measurement": "Population Apoptotic (%)", "setting": "Fibroblast; [1]", "result": "46% and 42%"}, {"measurement": "Population Fragmented Nuclei (%)", "setting": "Fibroblast; [1]", "result": 9, "unit": "%"}, {"measurement": "Population Healthy Nuclei (%)", "setting": "Fibroblast; [1]", "result": "68% and 62%"}, {"measurement": "Population Hoechst High Intensity Objects (%)", "setting": "Fibroblast; [1]", "result": 0, "unit": "%"}, {"measurement": "Population Membrane Permeable-Phenotype (%)", "setting": "Fibroblast; [1]", "result": "7% and 9%"}, {"measurement": "Population Mitochondria Different-Phenotype (%)", "setting": "Fibroblast; [1]", "result": "1% and 2%"}, {"measurement": "Population Mitotic Cells (%)", "setting": "Fibroblast; [1]", "result": "53% and 57%"}, {"measurement": "Population Normal (%)", "setting": "Fibroblast; [1]", "result": "100% and 99%"}, {"measurement": "Population Pyknosed Nuclei (%)", "setting": "Fibroblast; [1]", "result": "21% and 27%"}, {"measurement": "Population Tubulin-Different-Phenotype (%)", "setting": "Fibroblast; [1]", "result": "60% and 45%"}, {"measurement": "Total Cell Count", "setting": "Fibroblast; [1]", "result": "205 and 224"}, {"measurement": "Population Apoptotic (%)", "setting": "Fibroblast; [2]", "result": "34% and 27%"}, {"measurement": "Population Fragmented Nuclei (%)", "setting": "Fibroblast; [2]", "result": "14% and 23%"}, {"measurement": "Population Healthy Nuclei (%)", "setting": "Fibroblast; [2]", "result": "54% and 60%"}, {"measurement": "Population Hoechst High Intensity Objects (%)", "setting": "Fibroblast; [2]", "result": 0, "unit": "%"}, {"measurement": "Population Membrane Permeable-Phenotype (%)", "setting": "Fibroblast; [2]", "result": "6% and 9%"}, {"measurement": "Population Mitochondria Different-Phenotype (%)", "setting": "Fibroblast; [2]", "result": "28% and 18%"}, {"measurement": "Population Mitotic Cells (%)", "setting": "Fibroblast; [2]", "result": "65% and 72%"}, {"measurement": "Population Normal (%)", "setting": "Fibroblast; [2]", "result": 100, "unit": "%"}, {"measurement": "Population Pyknosed Nuclei (%)", "setting": "Fibroblast; [2]", "result": "31% and 16%"}, {"measurement": "Population Tubulin-Different-Phenotype (%)", "setting": "Fibroblast; [2]", "result": "84% and 87%"}, {"measurement": "Total Cell Count", "setting": "Fibroblast; [2]", "result": "135 and 286"}, {"measurement": "Population Apoptotic (%)", "setting": "Fibroblast; [3]", "result": "64% and 60%"}, {"measurement": "Population Fragmented Nuclei (%)", "setting": "Fibroblast; [3]", "result": "10% and 15%"}, {"measurement": "Population Healthy Nuclei (%)", "setting": "Fibroblast; [3]", "result": "67% and 62%"}, {"measurement": "Population Hoechst High Intensity Objects (%)", "setting": "Fibroblast; [3]", "result": "0% and 1%"}, {"measurement": "Population Membrane Permeable-Phenotype (%)", "setting": "Fibroblast; [3]", "result": "0% and 1%"}, {"measurement": "Population Mitochondria Different-Phenotype (%)", "setting": "Fibroblast; [3]", "result": 8, "unit": "%"}, {"measurement": "Population Mitotic Cells (%)", "setting": "Fibroblast; [3]", "result": "35% and 40%"}, {"measurement": "Population Normal (%)", "setting": "Fibroblast; [3]", "result": "100% and 98%"}, {"measurement": "Population Pyknosed Nuclei (%)", "setting": "Fibroblast; [3]", "result": "22% and 21%"}, {"measurement": "Population Tubulin-Different-Phenotype (%)", "setting": "Fibroblast; [3]", "result": "50% and 37%"}, {"measurement": "Total Cell Count", "setting": "Fibroblast; [3]", "result": "202 and 217"}, {"measurement": "Population Apoptotic (%)", "setting": "Fibroblast; [4]", "result": "81% and 62%"}, {"measurement": "Population Fragmented Nuclei (%)", "setting": "Fibroblast; [4]", "result": "21% and 22%"}, {"measurement": "Population Healthy Nuclei (%)", "setting": "Fibroblast; [4]", "result": "58% and 67%"}, {"measurement": "Population Hoechst High Intensity Objects (%)", "setting": "Fibroblast; [4]", "result": 0, "unit": "%"}, {"measurement": "Population Membrane Permeable-Phenotype (%)", "setting": "Fibroblast; [4]", "result": "5% and 3%"}, {"measurement": "Population Mitochondria Different-Phenotype (%)", "setting": "Fibroblast; [4]", "result": "54% and 59%"}, {"measurement": "Population Mitotic Cells (%)", "setting": "Fibroblast; [4]", "result": "18% and 37%"}, {"measurement": "Population Normal (%)", "setting": "Fibroblast; [4]", "result": 100, "unit": "%"}, {"measurement": "Population Pyknosed Nuclei (%)", "setting": "Fibroblast; [4]", "result": "20% and 9%"}, {"measurement": "Population Tubulin-Different-Phenotype (%)", "setting": "Fibroblast; [4]", "result": 93, "unit": "%"}, {"measurement": "Total Cell Count", "setting": "Fibroblast; [4]", "result": "132 and 274"}, {"measurement": "Population Apoptotic (%)", "setting": "Fibroblast; [5]", "result": "70% and 72%"}, {"measurement": "Population Fragmented Nuclei (%)", "setting": "Fibroblast; [5]", "result": "10% and 13%"}, {"measurement": "Population Healthy Nuclei (%)", "setting": "Fibroblast; [5]", "result": "72% and 65%"}, {"measurement": "Population Hoechst High Intensity Objects (%)", "setting": "Fibroblast; [5]", "result": 0, "unit": "%"}, {"measurement": "Population Membrane Permeable-Phenotype (%)", "setting": "Fibroblast; [5]", "result": "4% and 3%"}, {"measurement": "Population Mitochondria Different-Phenotype (%)", "setting": "Fibroblast; [5]", "result": "2% and 4%"}, {"measurement": "Population Mitotic Cells (%)", "setting": "Fibroblast; [5]", "result": "29% and 27%"}, {"measurement": "Population Normal (%)", "setting": "Fibroblast; [5]", "result": 100, "unit": "%"}, {"measurement": "Population Pyknosed Nuclei (%)", "setting": "Fibroblast; [5]", "result": "16% and 20%"}, {"measurement": "Population Tubulin-Different-Phenotype (%)", "setting": "Fibroblast; [5]", "result": "38% and 35%"}, {"measurement": "Total Cell Count", "setting": "Fibroblast; [5]", "result": "210 and 217"}, {"measurement": "Population Apoptotic (%)", "setting": "Fibroblast; [6]", "result": "90% and 66%"}, {"measurement": "Population Fragmented Nuclei (%)", "setting": "Fibroblast; [6]", "result": "28% and 36%"}, {"measurement": "Population Healthy Nuclei (%)", "setting": "Fibroblast; [6]", "result": "65% and 58%"}, {"measurement": "Population Hoechst High Intensity Objects (%)", "setting": "Fibroblast; [6]", "result": "1% and 0%"}, {"measurement": "Population Membrane Permeable-Phenotype (%)", "setting": "Fibroblast; [6]", "result": "0% and 4%"}, {"measurement": "Population Mitochondria Different-Phenotype (%)", "setting": "Fibroblast; [6]", "result": "34% and 30%"}, {"measurement": "Population Normal (%)", "setting": "Fibroblast; [6]", "result": "98% and 99%"}, {"measurement": "Population Pyknosed Nuclei (%)", "setting": "Fibroblast; [6]", "result": "6% and 4%"}, {"measurement": "Population Tubulin-Different-Phenotype (%)", "setting": "Fibroblast; [6]", "result": "92% and 91%"}, {"measurement": "Total Cell Count", "setting": "Fibroblast; [6]", "result": "160 and 339"}, {"measurement": "Population Apoptotic (%)", "setting": "HEK-293T; [1]", "result": "50% and 53%"}, {"measurement": "Population Fragmented Nuclei (%)", "setting": "HEK-293T; [1]", "result": "3% and 4%"}, {"measurement": "Population Healthy Nuclei (%)", "setting": "HEK-293T; [1]", "result": "86% and 81%"}, {"measurement": "Population Hoechst High Intensity Objects (%)", "setting": "HEK-293T; [1]", "result": "9% and 10%"}, {"measurement": "Population Membrane Permeable-Phenotype (%)", "setting": "HEK-293T; [1]", "result": "5% and 1%"}, {"measurement": "Population Mitochondria Different-Phenotype (%)", "setting": "HEK-293T; [1]", "result": "23% and 25%"}, {"measurement": "Population Mitotic Cells (%)", "setting": "HEK-293T; [1]", "result": "50% and 46%"}, {"measurement": "Population Normal (%)", "setting": "HEK-293T; [1]", "result": "90% and 89%"}, {"measurement": "Population Pyknosed Nuclei (%)", "setting": "HEK-293T; [1]", "result": "9% and 14%"}, {"measurement": "Population Tubulin-Different-Phenotype (%)", "setting": "HEK-293T; [1]", "result": "86% and 81%"}, {"measurement": "Total Cell Count", "setting": "HEK-293T; [1]", "result": "881 and 733"}, {"measurement": "Population Apoptotic (%)", "setting": "HEK-293T; [2]", "result": "73% and 77%"}, {"measurement": "Population Fragmented Nuclei (%)", "setting": "HEK-293T; [2]", "result": "6% and 2%"}, {"measurement": "Population Healthy Nuclei (%)", "setting": "HEK-293T; [2]", "result": "79% and 81%"}, {"measurement": "Population Hoechst High Intensity Objects (%)", "setting": "HEK-293T; [2]", "result": "8% and 9%"}, {"measurement": "Population Membrane Permeable-Phenotype (%)", "setting": "HEK-293T; [2]", "result": 1, "unit": "%"}, {"measurement": "Population Mitochondria Different-Phenotype (%)", "setting": "HEK-293T; [2]", "result": 82, "unit": "%"}, {"measurement": "Population Mitotic Cells (%)", "setting": "HEK-293T; [2]", "result": "26% and 22%"}, {"measurement": "Population Normal (%)", "setting": "HEK-293T; [2]", "result": "91% and 90%"}, {"measurement": "Population Pyknosed Nuclei (%)", "setting": "HEK-293T; [2]", "result": "13% and 16%"}, {"measurement": "Population Tubulin-Different-Phenotype (%)", "setting": "HEK-293T; [2]", "result": "93% and 91%"}, {"measurement": "Total Cell Count", "setting": "HEK-293T; [2]", "result": "345 and 365"}, {"measurement": "Population Apoptotic (%)", "setting": "HEK-293T; [3]", "result": "40% and 60%"}, {"measurement": "Population Fragmented Nuclei (%)", "setting": "HEK-293T; [3]", "result": "6% and 5%"}, {"measurement": "Population Healthy Nuclei (%)", "setting": "HEK-293T; [3]", "result": 85, "unit": "%"}, {"measurement": "Population Hoechst High Intensity Objects (%)", "setting": "HEK-293T; [3]", "result": "8% and 9%"}, {"measurement": "Population Membrane Permeable-Phenotype (%)", "setting": "HEK-293T; [3]", "result": "4% and 2%"}, {"measurement": "Population Mitochondria Different-Phenotype (%)", "setting": "HEK-293T; [3]", "result": "9% and 10%"}, {"measurement": "Population Mitotic Cells (%)", "setting": "HEK-293T; [3]", "result": "59% and 40%"}, {"measurement": "Population Normal (%)", "setting": "HEK-293T; [3]", "result": "91% and 90%"}]}
